No. of sensitive and Average skin reaction data for 24 compounds are collected here from ChEMBL document CHEMBL1121508, “Synthesis of alpha-methylene-gamma-butyrolactones: a structure-activity relationship study of their allergenic power” (1980).

Common to all, as to format: functional
The species named for assay [1] is Cavia porcellus. Kind of assay: Number guinea pigs sensitized to the sesquiterpene alantolactone (out of 7 guinea pigs). Also: test concentration or dose not given here. The method, boiled down: (§1)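 Female guinea pigs (albino Hartley and Himalayan spotted Füllingsdorf), 300–500 g, sensitized by Klečak's method. The hapten was emulsified in Freund's complete adjuvant and injected intradermally into the shaved nuchal region on alternate days, five injections in all. Skin reactions at elicitation were scored up to 3 (erythema plus swelling well beyond the test area) and 4 (necrosis or ulceration). Irritation thresholds were first set on untreated animals by the same elicitation procedure.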

The species entered for assay [2] is Cavia porcellus. Nature of the assay: Average skin reaction in guinea pig sensitized to the sesquiterpene alantolactone. The method in brief: as §1
The species named for assay [3] is Cavia porcellus. Kind of assay: Number of guinea pigs sensitized to the sesquiterpene isoalantolactone (out of 8 guinea pigs). Also: test concentration or dose not given here. The method in brief: as §1
For assay [4], the species on record is Cavia porcellus. Kind of assay: Average skin reaction in guinea pig sensitized to the sesquiterpene isoalantolactone. The method, boiled down: as §1
For assay [5], the species on record is Cavia porcellus. Nature of the assay: Number of guinea pigs sensitized to alpha-methylene-gamma-butyrolactone (out of 10 guinea pigs). Also: test concentration or dose not given here. The method in brief:
as §1

The species named for assay [6] is Cavia porcellus. Kind of assay: Average skin reaction in guinea pig sensitized to alpha-methylene-gamma-butyrolactone. The method in brief: as §1

Structures are written as SMILES.

In the case of `C=C1C(=O)OC2CC3(C)CCCC4(CO4)C3CC12` (centres undefined), the values for the No. of sensitive in the assay filed under Cavia porcellus [1] and in the assay filed under Cavia porcellus [3] were 7 and 8, respectively. Moreover, the Average skin reaction in the assay filed under Cavia porcellus [2] came out at 0.7; in the assay filed under Cavia porcellus [4], 1.

Take `C=C1CC(C)OC1=O` (centres undefined): the No. of sensitive in the assay listed under Cavia porcellus [5] came out at 7; in the assay filed under Cavia porcellus [1] it was 0; in the assay filed under Cavia porcellus [3], 0. The results for the Average skin reaction in the assay filed under Cavia porcellus [6], in the assay filed under Cavia porcellus [2] and in the assay listed under Cavia porcellus [4] were 0.6, 0 and 0, respectively.

With `C=C1C(=O)OC(c2ccccc2)(c2ccccc2)C1C(=O)OCC` (centres undefined), the No. of sensitive is listed as 0 in the assay filed under Cavia porcellus [5], 1 in the assay listed under Cavia porcellus [1] and 0 in the assay listed under Cavia porcellus [3]. The figures for the Average skin reaction in the assay filed under Cavia porcellus [6], in the assay listed under Cavia porcellus [2] and in the assay listed under Cavia porcellus [4] were 0, 0.1 and 0, respectively.

As for `C=C1C(=O)O[C@@H]2C[C@@]3(C)CCCC(=C)[C@@H]3C[C@H]12` [ISOALANTOLACTONE], the No. of sensitive in the assay listed under Cavia porcellus [5] is 0; in the assay filed under Cavia porcellus [1], 7; in the assay listed under Cavia porcellus [3], 8. Further, the Average skin reaction worked out at 0 in the assay filed under Cavia porcellus [6], 1.4 in the assay listed under Cavia porcellus [2] and 1.4 in the assay filed under Cavia porcellus [4].

Regarding `C=C1CC(C)(CC(C)(C)C)OC1=O` (centres undefined), the No. of sensitive in the assay filed under Cavia porcellus [5] was determined as 2; in the assay filed under Cavia porcellus [1], 6; in the assay filed under Cavia porcellus [3], 7. The Average skin reaction in the assay filed under Cavia porcellus [6] is reported as 0.1; in the assay filed under Cavia porcellus [2], 0.6; in the assay listed under Cavia porcellus [4], 0.8.

Consider `C=C1CC(CC)OC1=O` (centres undefined), for which the No. of sensitive in the assay listed under Cavia porcellus [5] came to 0. Moreover, the Average skin reaction in the assay filed under Cavia porcellus [6] worked out at 0.

Consider `C=C1CC(C)(C)OC1=O`, for which the results for the No. of sensitive in the assay listed under Cavia porcellus [5], in the assay listed under Cavia porcellus [1] and in the assay listed under Cavia porcellus [3] were 6, 0 and 0, respectively. Also, the Average skin reaction in the assay listed under Cavia porcellus [6] turned out to be 0.5; in the assay listed under Cavia porcellus [2] it was 0; in the assay filed under Cavia porcellus [4], 0.

For `C=C1CCOC1=O` [TULIPALINE A], the values for the No. of sensitive in the assay filed under Cavia porcellus [5] and in the assay filed under Cavia porcellus [1] were 10 and 1, respectively. Moreover, the Average skin reaction in the assay listed under Cavia porcellus [6] turned out to be 1.9; in the assay filed under Cavia porcellus [2], 0.1.

For `C=C1CC2(OC1=O)C(C)CCCC2C` (centres undefined), the No. of sensitive in the assay listed under Cavia porcellus [5] came out at 0; in the assay filed under Cavia porcellus [1], 7; in the assay filed under Cavia porcellus [3], 8. The Average skin reaction in the assay filed under Cavia porcellus [6] worked out at 0; in the assay listed under Cavia porcellus [2], 1; in the assay listed under Cavia porcellus [4], 1.7.

For the compound `C=C1CC(C(C)(C)C)OC1=O` (centres undefined), the No. of sensitive in the assay listed under Cavia porcellus [5] is given as 1; in the assay filed under Cavia porcellus [1] it was 3; in the assay listed under Cavia porcellus [3], 5. The Average skin reaction came to 0.1 in the assay listed under Cavia porcellus [6], 0.3 in the assay listed under Cavia porcellus [2] and 0.5 in the assay filed under Cavia porcellus [4].

With `C=C1CC2(OC1=O)C1CCC(C1)C2(C)C` (centres undefined), the values for the No. of sensitive in the assay filed under Cavia porcellus [5], in the assay filed under Cavia porcellus [1] and in the assay filed under Cavia porcellus [3] were 0, 7 and 8, respectively. Also, the figures for the Average skin reaction in the assay filed under Cavia porcellus [6], in the assay filed under Cavia porcellus [2] and in the assay filed under Cavia porcellus [4] were 0, 0.7 and 1.1, respectively.

`C=C1C(=O)OC2CC3(C)CCCC(=O)C3CC12` (centres undefined): the No. of sensitive stood at 7 in the assay filed under Cavia porcellus [1] and 8 in the assay listed under Cavia porcellus [3]. Further, the Average skin reaction in the assay listed under Cavia porcellus [2] and in the assay listed under Cavia porcellus [4] was 0.9 throughout.

With `C=C1CC2(CC[C@@]3(C)C(CC[C@H]4[C@@H]5CC[C@H](C(C)CCCC(C)C)[C@@]5(C)CC[C@@H]43)C2)OC1=O` (some centres undefined), the No. of sensitive in the assay filed under Cavia porcellus [5] was 0; in the assay filed under Cavia porcellus [1], 1; in the assay listed under Cavia porcellus [3] it was 0. For the same compound, the Average skin reaction is 0 in the assay listed under Cavia porcellus [6], 0.1 in the assay listed under Cavia porcellus [2] and 0 in the assay filed under Cavia porcellus [4].

With `C=C1CC2(CCCCCC2)OC1=O`, the figures for the No. of sensitive in the assay listed under Cavia porcellus [5], in the assay listed under Cavia porcellus [1] and in the assay listed under Cavia porcellus [3] were 2, 7 and 8, respectively. Also, the Average skin reaction in the assay filed under Cavia porcellus [6] was 0.1; in the assay listed under Cavia porcellus [2], 1.1; in the assay filed under Cavia porcellus [4] it was 1.2.

For `C=C1CC2(CCCCC2)OC1=O`, the values for the No. of sensitive in the assay filed under Cavia porcellus [5], in the assay listed under Cavia porcellus [1] and in the assay filed under Cavia porcellus [3] were 2, 5 and 8, respectively. For the same compound, the Average skin reaction in the assay listed under Cavia porcellus [6] was determined as 0.1; in the assay filed under Cavia porcellus [2] it was 0.5; in the assay filed under Cavia porcellus [4] it was 0.8.

On to `C=C1CC(CC)(CC)OC1=O`, for which the No. of sensitive came out at 0 in the assay filed under Cavia porcellus [5], 5 in the assay listed under Cavia porcellus [1] and 8 in the assay listed under Cavia porcellus [3]. The Average skin reaction in the assay listed under Cavia porcellus [6] is on record as 0; in the assay filed under Cavia porcellus [2] it was 0.4; in the assay filed under Cavia porcellus [4], 0.7.

For `C=C1CC2(CCC(C(C)(C)C)CC2)OC1=O` (centres undefined), the No. of sensitive in the assay listed under Cavia porcellus [5] amounted to 1; in the assay filed under Cavia porcellus [1], 6; in the assay filed under Cavia porcellus [3], 8. Moreover, the Average skin reaction came to 0 in the assay listed under Cavia porcellus [6], 0.8 in the assay filed under Cavia porcellus [2] and 1.1 in the assay listed under Cavia porcellus [4].

Take `C=C1CC2(CCCC2)OC1=O`: the No. of sensitive is reported as 0 in the assay filed under Cavia porcellus [5], 2 in the assay filed under Cavia porcellus [1] and 1 in the assay listed under Cavia porcellus [3]. Further, the Average skin reaction is 0 in the assay filed under Cavia porcellus [6], 0.2 in the assay filed under Cavia porcellus [2] and 0.1 in the assay filed under Cavia porcellus [4].

Regarding `C=C1C(=O)OC2CC3(C)CCCC(C)C3=CC12` (centres undefined), the No. of sensitive in the assay filed under Cavia porcellus [5] is given as 0; in the assay listed under Cavia porcellus [1] it was 7; in the assay listed under Cavia porcellus [3] it was 8. The Average skin reaction in the assay filed under Cavia porcellus [6] stood at 0; in the assay listed under Cavia porcellus [2], 3; in the assay filed under Cavia porcellus [4] it was 2.1.

For the compound `C=C1CC2(CCC3(CC2)CC(=C)C(=O)O3)OC1=O` (centres undefined), the No. of sensitive in the assay listed under Cavia porcellus [5] is reported as 0; in the assay filed under Cavia porcellus [1], 0; in the assay listed under Cavia porcellus [3], 1. Moreover, the Average skin reaction in the assay listed under Cavia porcellus [6] is listed as 0; in the assay listed under Cavia porcellus [2], 0; in the assay listed under Cavia porcellus [4], 0.1.

For the compound `C=C1CC2(CCCC3CCCCC32)OC1=O` (centres undefined), the figures for the No. of sensitive in the assay listed under Cavia porcellus [5], in the assay filed under Cavia porcellus [1] and in the assay filed under Cavia porcellus [3] were 0, 7 and 8, respectively. The Average skin reaction in the assay filed under Cavia porcellus [6] amounted to 0; in the assay filed under Cavia porcellus [2], 1.4; in the assay filed under Cavia porcellus [4], 1.4.

Take `C=C1CC2(CCCCCCCCC2)OC1=O`: the No. of sensitive in the assay filed under Cavia porcellus [5] amounted to 0; in the assay filed under Cavia porcellus [1], 7; in the assay listed under Cavia porcellus [3] it was 7. The Average skin reaction in the assay listed under Cavia porcellus [6] was 0; in the assay listed under Cavia porcellus [2], 1.1; in the assay filed under Cavia porcellus [4] it was 0.9.

Take `C=C1C(=O)OC2C3CCC(C3)C12` (centres undefined): the No. of sensitive is listed as 2 in the assay listed under Cavia porcellus [5], 7 in the assay filed under Cavia porcellus [1] and 8 in the assay listed under Cavia porcellus [3]. Also, the Average skin reaction in the assay filed under Cavia porcellus [6] is 0.1; in the assay listed under Cavia porcellus [2], 0.9; in the assay listed under Cavia porcellus [4] it was 1.

On to `C=C1CC(C)(CC)OC1=O` (centres undefined), for which the results for the No. of sensitive in the assay listed under Cavia porcellus [5], in the assay filed under Cavia porcellus [1] and in the assay filed under Cavia porcellus [3] were 0, 5 and 6, respectively. Further, the Average skin reaction in the assay filed under Cavia porcellus [6] is reported as 0; in the assay listed under Cavia porcellus [2] it was 0.4; in the assay filed under Cavia porcellus [4], 0.4.
